The results in this text go back to ChEMBL document CHEMBL3865795, “Design, synthesis and biological evaluation of N-((1-benzyl-1H-1,2,3-triazol-4-yl)methyl)-1,3-diphenyl-1H-pyrazole-4-carboxamides as CDK1/Cdc2 inhibitors” (2016).

SMILES strings stand for the structures.

A short description of experiment [1]: Antiproliferative activity against human MCF7 cells after 48 hrs by SRB assay. It counts as functional. The following applies: MCF7, 48 h. The essentials: (§1)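 SRB assay in ATCC-sourced cells grown in DMEM with 10% FBS and penicillin/streptomycin at 37 °C, 5% CO2. Cells were plated at densities set by doubling time and incubated 24 h before dosing. Compounds (DMSO 10 mM stock diluted in medium) were tested at 0.01, 0.1, 1, 10 and 100 µM with 48 h continuous exposure. Cells were fixed in cold 10% TCA and stained with 0.057% SRB; OD was read at 510 nm. GI50 was derived from time-zero, control and test absorbances and reported as the mean of three independent experiments.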
(In general: In SRB staining, fixed cells bind dye roughly in proportion to their protein.)

Experiment [2] in a line: Antiproliferative activity against human HeLa cells after 48 hrs by SRB assay. It is filed as functional. The method in brief:
as §1

A short description of experiment [3]: Antiproliferative activity against human MIAPaCa2 cells after 48 hrs by SRB assay. It counts as functional. The following applies: MIA PaCa-2, 48 h. The essentials: as §1
The test system of experiment [4] is MCF7. The experiment can be described thus: Induction of apoptosis in human MCF7 cells assessed as late apoptotic cells at 100 nM after 48 hrs by Annexin V FITC/propidium iodide-based FACS analysis (reference value: 4.2 %). It counts as functional. A general note: In flow cytometry, cells or beads pass a laser one at a time.
The test system of experiment [5] is MCF7. The experiment in a line: Induction of apoptosis in human MCF7 cells assessed as necrotic cells at 100 nM after 48 hrs by Annexin V FITC/propidium iodide-based FACS analysis (reference value: 0.4 %). It counts as functional.
Experiment [6] concerns MCF7. The experiment can be described thus: Induction of apoptosis in human MCF7 cells after 48 hrs by Annexin V FITC/propidium iodide-based FACS analysis. It counts as functional, cell-based.
Experiment [7] has as its system MCF7. The experiment in a line: Induction of apoptosis in human MCF7 cells assessed as early apoptotic cells at 100 nM after 48 hrs by Annexin V FITC/propidium iodide-based FACS analysis (reference value: 2.4 %). It is filed as functional.
In experiment [8] the test system is MCF7. The experiment in a line: Induction of apoptosis in human MCF7 cells assessed as viable cells at 100 nM after 48 hrs by Annexin V FITC/propidium iodide-based FACS analysis (reference value: 93.1 %). It is filed as functional. Particulars: MCF7, 48 h, read-out: Activity.

The GI50 is the concentration at which growth is held to half of that of the control. A low value points to greater sensitivity of the cells. `COc1ccc(-c2nn(-c3ccccc3)cc2C(=O)NCc2cn(Cc3ccc(OC)c(OC)c3)nn2)cc1`: the values for the 50% growth inhibitory concentration (GI50) in experiment [1], in experiment [2] and in experiment [3] were more than 100 µM, 0.8 µM and 16.3 µM, respectively.

Turning to `COc1cc(Cn2cc(CNC(=O)c3cn(-c4ccccc4)nc3-c3ccccc3)nn2)cc(OC)c1`, the GI50 came out at 2.4 µM in experiment [1], 12.2 µM in experiment [2] and 0.19 µM in experiment [3].

With `COc1ccc(Cn2cc(CNC(=O)c3cn(-c4ccccc4)nc3-c3ccccc3)nn2)cc1`, the GI50 in experiment [1] is more than 100 µM; in experiment [2], 6.9 µM; in experiment [3] it was 10.2 µM.

`COc1ccc(Cn2cc(CNC(=O)c3cn(-c4ccccc4)nc3-c3ccc(Cl)cc3)nn2)cc1OC`: the concentration for 50% growth inhibition (GI50) in experiment [1] is more than 100 µM; in experiment [2] it was 0.2 µM; in experiment [3], 9.4 µM.

On to `COc1ccc(-c2nn(-c3ccccc3)cc2C(=O)NCc2cn(Cc3ccc(C(F)(F)F)cc3)nn2)cc1`, for which the GI50 is more than 100 µM in experiment [1], 6.2 µM in experiment [2] and more than 100 µM in experiment [3].

As to `COc1cc(Cn2cc(CNC(=O)c3cn(-c4ccccc4)nc3-c3ccc(Cl)cc3)nn2)cc(OC)c1OC`, the GI50 is 2.5 µM in experiment [1], 0.1 µM in experiment [2] and 3.5 µM in experiment [3].

In the case of `COc1ccc(Cn2cc(CNC(=O)c3cn(-c4ccccc4)nc3-c3ccccc3)nn2)cc1OC`, the GI50 in experiment [1] was determined as 12.6 µM; in experiment [2] it was 10.8 µM; in experiment [3], 8.2 µM.

On to `COc1ccc(Cn2cc(CNC(=O)c3cn(-c4ccccc4)nc3-c3ccc(OC)cc3)nn2)cc1`, for which the results for the 50% growth inhibitory concentration (GI50) in experiment [1], in experiment [2] and in experiment [3] were 22.9 µM, 0.45 µM and 2.5 µM, respectively.

With `O=C(NCc1cn(Cc2ccc(C(F)(F)F)cc2)nn1)c1cn(-c2ccccc2)nc1-c1ccc(Cl)cc1`, the concentration for 50% growth inhibition (GI50) in experiment [1] turned out to be 4.9 µM; in experiment [2] it was 1.9 µM; in experiment [3] it was 1.1 µM.

As for `O=C(NCc1cn(Cc2ccc(C(F)(F)F)cc2)nn1)c1cn(-c2ccccc2)nc1-c1ccccc1`, the values for the 50% growth inhibitory concentration (GI50) in experiment [1], in experiment [2] and in experiment [3] were 0.84 µM, 1.6 µM and 17.7 µM, respectively.

Turning to `COc1cc(Cn2cc(CNC(=O)c3cn(-c4ccccc4)nc3-c3ccc(F)cc3)nn2)cc(OC)c1OC`, the concentration for 50% growth inhibition (GI50) in experiment [1] turned out to be 4.3 µM; in experiment [2] it was 2.1 µM; in experiment [3], 5.2 µM.

`COc1ccc(-c2nn(-c3ccccc3)cc2C(=O)NCc2cn(Cc3cc(OC)c(OC)c(OC)c3)nn2)cc1`: the 50% growth inhibitory concentration (GI50) in experiment [1] was 7.6 µM; in experiment [2], 1.7 µM; in experiment [3], 31.6 µM.

Regarding `COc1ccc(-c2nn(-c3ccccc3)cc2C(=O)NCc2cn(Cc3cc(OC)cc(OC)c3)nn2)cc1`, the values for the 50% growth inhibitory concentration (GI50) in experiment [1], in experiment [2] and in experiment [3] were 0.7 µM, 12.4 µM and 5.8 µM, respectively.

For `O=C(NCc1cn(Cc2ccc(F)cc2)nn1)c1cn(-c2ccccc2)nc1-c1ccccc1`, the 50% growth inhibitory concentration (GI50) is 7 µM in experiment [1], 1.6 µM in experiment [2] and 9.6 µM in experiment [3].

As to `COc1cc(Cn2cc(CNC(=O)c3cn(-c4ccccc4)nc3-c3ccccc3)nn2)cc(OC)c1OC`, the 50% growth inhibitory concentration (GI50) in experiment [1] was more than 100 µM; in experiment [2], more than 100 µM; in experiment [3], 1 µM.

As for `COc1ccc(-c2nn(-c3ccccc3)cc2C(=O)NCc2cn(Cc3ccc(Cl)cc3)nn2)cc1`, the GI50 worked out at 2.9 µM in experiment [1], 6.4 µM in experiment [2] and 26.3 µM in experiment [3].

On to `O=C(NCc1cn(Cc2ccc(F)cc2)nn1)c1cn(-c2ccccc2)nc1-c1ccc(F)cc1`, for which the concentration for 50% growth inhibition (GI50) in experiment [1] came to 55.3 µM; in experiment [2], 1.2 µM; in experiment [3], 14.3 µM.

In the case of `O=C(NCc1cn(Cc2ccc(Cl)cc2)nn1)c1cn(-c2ccccc2)nc1-c1ccccc1`, the values for the GI50 in experiment [1], in experiment [2] and in experiment [3] were more than 100 µM, 0.6 µM and 8.7 µM, respectively.

Regarding `COc1ccc(Cn2cc(CNC(=O)c3cn(-c4ccccc4)nc3-c3ccc(F)cc3)nn2)cc1OC`, the 50% growth inhibitory concentration (GI50) in experiment [1] was more than 100 µM; in experiment [2], 0.2 µM; in experiment [3] it was more than 100 µM.

`COc1ccc(Cn2cc(CNC(=O)c3cn(-c4ccccc4)nc3-c3ccc(Cl)cc3)nn2)cc1`: the concentration for 50% growth inhibition (GI50) in experiment [1] was found to be 8 µM; in experiment [2], 1.4 µM; in experiment [3] it was 0.29 µM.

Take `COC(=O)Nc1nc2cc(C(=O)c3cccs3)ccc2[nH]1` [NOCODAZOLE]: the GI50 in experiment [1] amounted to 0.94 µM; in experiment [2] it was 0.81 µM; in experiment [3], 0.95 µM. For the same compound, the Activity is 20.3% in experiment [4], 1.6% in experiment [5], “Dose-dependent effect” in experiment [6] and 7.6% in experiment [7]. The viability at 0.1 µM in experiment [8] was determined as 70.5%.

Take `O=C(NCc1cn(Cc2ccc(C(F)(F)F)cc2)nn1)c1cn(-c2ccccc2)nc1-c1ccc(F)cc1`: the GI50 was found to be 0.81 µM in experiment [1], 0.25 µM in experiment [2] and 0.76 µM in experiment [3].

Turning to `COc1ccc(-c2nn(-c3ccccc3)cc2C(=O)NCc2cn(Cc3ccc(F)cc3)nn2)cc1`, the GI50 was found to be 0.46 µM in experiment [1], 0.5 µM in experiment [2] and 24.1 µM in experiment [3].

As to `COc1ccc(Cn2cc(CNC(=O)c3cn(-c4ccccc4)nc3-c3ccc(F)cc3)nn2)cc1`, the 50% growth inhibitory concentration (GI50) in experiment [1] is 0.65 µM; in experiment [2] it was 0.87 µM; in experiment [3], 3.7 µM.

In the case of `COc1cc(Cn2cc(CNC(=O)c3cn(-c4ccccc4)nc3-c3ccc(F)cc3)nn2)cc(OC)c1`, the concentration for 50% growth inhibition (GI50) came out at 2.5 µM in experiment [1], 0.36 µM in experiment [2] and 0.19 µM in experiment [3].

In the case of `O=C(NCc1cn(Cc2ccc(F)cc2)nn1)c1cn(-c2ccccc2)nc1-c1ccc(Cl)cc1`, the GI50 in experiment [1] was determined as 0.57 µM; in experiment [2] it was 2.8 µM; in experiment [3] it was 1.99 µM.

Take `O=C(NCc1cn(Cc2ccc(Cl)cc2)nn1)c1cn(-c2ccccc2)nc1-c1ccc(Cl)cc1`: the 50% growth inhibitory concentration (GI50) amounted to 28.8 µM in experiment [1], 0.47 µM in experiment [2] and 0.41 µM in experiment [3].
